Measured values published in ChEMBL document CHEMBL3745713, “Bromotyrosine-derived metabolites from an Indonesian marine sponge in the family Aplysinellidae (Order Verongiida)” (Bioorg Med Chem Lett, 2016).

Assays:
[1] = Cytotoxicity against mouse NIH/3T3 cells assessed as cell growth at 50 uM measured at 72 hrs by CyQuant proliferation assay relative to control; assay type: cell-based, NIH3T3; settings: read-out: Activity
In short: (§1)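 Single-concentration screen at 50 and 5 μM across the cancer lines and normal mouse NIH3T3 fibroblasts. Cell growth was read by CyQuant proliferation assay at 72 h. Values are expressed relative to DMSO-treated control. Done in triplicate, one experiment (n=1).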

[2] = Cytotoxicity against human U251MG cells assessed as cell growth at 5 uM measured at 72 hrs by CyQuant proliferation assay relative to control; assay type: functional; settings: U-251, 72 h, read-out: Activity; in short: as §1
[3] = Cytotoxicity against mouse NIH/3T3 cells assessed as cell growth at 5 uM measured at 72 hrs by CyQuant proliferation assay relative to control; assay type: cell-based, NIH3T3; settings: read-out: Activity; in short: as §1
MCF7 [4] = test: Cytotoxicity against human MCF7 cells assessed as cell growth at 50 uM measured at 72 hrs by CyQuant proliferation assay relative to control; assay type: functional; settings: MCF7, 72 h, read-out: Activity; in short: as §1
[5] = Cytotoxicity against human A2780S cells assessed as cell growth at 50 uM measured at 72 hrs by CyQuant proliferation assay relative to control; assay type: functional; settings: A2780, 72 h, read-out: Activity; in short: as §1
MCF7 [6] = test: Cytotoxicity against human MCF7 cells assessed as cell growth at 5 uM measured at 72 hrs by CyQuant proliferation assay relative to control; assay type: functional; settings: MCF7, 72 h, read-out: Activity; in short: as §1
[7] = Cytotoxicity against human A2780S/CP5 cells assessed as cell growth at 5 uM measured at 72 hrs by CyQuant proliferation assay relative to control; assay type: functional; settings: A2780S/CP5, 72 h, read-out: Activity; in short: as §1
A549 [8] = test: Cytotoxicity against human A549 cells assessed as cell growth at 50 uM measured at 72 hrs by CyQuant proliferation assay relative to control; assay type: functional; settings: A549, 72 h, read-out: Activity; in short: as §1
[9] = Cytotoxicity against human A2780S cells assessed as cell growth at 5 uM measured at 72 hrs by CyQuant proliferation assay relative to control; assay type: functional; settings: A2780, 72 h, read-out: Activity; in short: as §1
A549 [10] = test: Cytotoxicity against human A549 cells assessed as cell growth at 5 uM measured at 72 hrs by CyQuant proliferation assay relative to control; assay type: functional; settings: A549, 72 h, read-out: Activity; in short: as §1
[11] = Cytotoxicity against human U251MG cells assessed as cell growth at 50 uM measured at 72 hrs by CyQuant proliferation assay relative to control; assay type: functional; settings: U-251, 72 h, read-out: Activity; in short: as §1
[12] = biological target: Beta-secretase 1 (Homo sapiens) (UniProt P56817); test: Inhibition of BACE1 (unknown origin) using BACE ED as substrate at 31.8 uM by EFC assay
[13] = Cytotoxicity against human A2780S/CP5 cells assessed as cell growth at 50 uM measured at 72 hrs by CyQuant proliferation assay relative to control; assay type: functional; settings: A2780S/CP5, 72 h, read-out: Activity; in short: as §1
[14] = biological target: Beta-secretase 1 (Homo sapiens) (UniProt P56817); test: Inhibition of BACE1 (unknown origin) using BACE ED as substrate at 41.9 uM by EFC assay
[15] = biological target: Beta-secretase 1 (Homo sapiens) (UniProt P56817); test: Inhibition of BACE1 (unknown origin) using BACE ED as substrate at 42 uM by EFC assay
[16] = Cytotoxicity against human A2780S/CP5 cells by CyQuant proliferation assay; assay type: functional, cell-based
In short: (§2)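 CyQuant proliferation assay in A2780S, cisplatin-resistant A2780CP (SCP5) and U251MG cells. Cells were exposed to varying concentrations, maximum 50 μM, and compared with solvent-only treated cells. IC50 was determined from triplicates, two independent experiments (n=2).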

[17] = Cytotoxicity against human A2780S cells by CyQuant proliferation assay; assay type: functional, cell-based; settings: A2780; in short: as §2
[18] = Cytotoxicity against human U251MG cells by CyQuant proliferation assay; assay type: functional, cell-based; settings: U-251; in short: as §2
[19] = biological target: Beta-secretase 1 (Homo sapiens) (UniProt P56817); test: Inhibition of BACE1 (unknown origin) using BACE ED as substrate at 48.3 uM by EFC assay
[20] = biological target: Beta-secretase 1 (Homo sapiens) (UniProt P56817); test: Inhibition of BACE1 (unknown origin) using BACE ED as substrate at 41.7 uM by EFC assay
[21] = biological target: Beta-secretase 1 (Homo sapiens) (UniProt P56817); test: Inhibition of BACE1 (unknown origin) using BACE ED as substrate at 31.4 uM by EFC assay
[22] = biological target: Beta-secretase 1 (Homo sapiens) (UniProt P56817); test: Inhibition of BACE1 (unknown origin) using BACE ED as substrate at 30.6 uM by EFC assay
[23] = biological target: Beta-secretase 1 (Homo sapiens) (UniProt P56817); test: Inhibition of BACE1 (unknown origin) using BACE ED as substrate at 42.6 uM by EFC assay

Chain of Beta-secretase 1 (Homo sapiens) (P56817 whole entry): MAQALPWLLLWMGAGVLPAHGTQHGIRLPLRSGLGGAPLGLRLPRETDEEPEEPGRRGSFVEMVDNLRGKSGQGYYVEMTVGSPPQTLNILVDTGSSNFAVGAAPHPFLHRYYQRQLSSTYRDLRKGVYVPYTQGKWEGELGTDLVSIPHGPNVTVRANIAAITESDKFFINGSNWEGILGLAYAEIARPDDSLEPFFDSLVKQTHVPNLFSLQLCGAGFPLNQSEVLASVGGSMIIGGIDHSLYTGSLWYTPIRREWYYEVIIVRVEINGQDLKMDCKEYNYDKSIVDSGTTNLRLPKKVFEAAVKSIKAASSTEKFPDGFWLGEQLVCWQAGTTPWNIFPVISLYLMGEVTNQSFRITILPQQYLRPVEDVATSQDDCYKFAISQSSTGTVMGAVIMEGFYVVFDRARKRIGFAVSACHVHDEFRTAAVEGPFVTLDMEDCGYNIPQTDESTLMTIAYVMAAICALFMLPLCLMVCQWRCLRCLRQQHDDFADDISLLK

SMILES	viability at 72 h, 50 µM [1]	growth at 5 µM [2]	viability at 72 h, 5 µM [3]	growth at 50 µM (MCF7 [4])	growth at 50 µM [5]	growth at 5 µM (MCF7 [6])	growth at 5 µM [7]	growth at 50 µM (A549 [8])	growth at 5 µM [9]	growth at 5 µM (A549 [10])	growth at 50 µM [11]	growth at 50 µM [13]	further results
COC1=C(Br)[C@@H](O)[C@]2(C=C1Br)CC(C(=O)NCCCOc1c(Br)cc(CCNC(=O)CCCCCCCCCCCC(C)C)cc1Br)=NO2	95%	98%	88%	64%	18%	103%	68%	85%	77%	88%	80%	48%	inhibition [12]: 57%
COC1=C(Br)[C@@H](O)[C@]2(C=C1Br)CC(C(=O)NCCCOc1c(Br)cc(C(=O)O)cc1Br)=NO2	29%	101%	94%	60%	21%	86%	33%	68%	37%	81%	39%	25%	inhibition [14]: 35%
CCCCCCC(C)CCCCCCCCC(=O)NCCc1cc(Br)c(OCCCNC(=O)C2=NO[C@@]3(C=C(Br)C(OC)=C(Br)[C@H]3O)C2)c(Br)c1 (stereo not given in full)	102%	100%	98%	109%	88%	106%	100%	106%	90%	82%	101%	78%	
COc1c(Br)cc(C/C(=N\O)C(=O)NCCCOc2c(Br)cc(CCN)cc2Br)c(O)c1Br	104%	111%	102%	27%	9%	97%	96%	21%	60%	96%	20%	9%	inhibition [15]: 36%; IC50 [16]: 40 µM; IC50 [17]: 20 µM; IC50 [18]: 50 µM
CNCCCOc1c(Br)cc(CCNC(=O)/C(Cc2ccc(O)c(Br)c2)=N/O)cc1Br	105%	111%	99%	69%	26%	100%	94%	64%	82%	97%	40%	51%	inhibition [19]: 48%; IC50 [16]: > 50 µM; IC50 [17]: > 50 µM; IC50 [18]: > 50 µM
COC1=C(Br)[C@@H](O)[C@]2(C=C1Br)CC(C(=O)NCCCOc1c(Br)cc(CCN)cc1Br)=NO2 [ARAPLYSILLIN 1]	7%	32%	38%	71%	14%	36%	11%	17%	8%	16%	30%	22%	inhibition [20]: 27%
CNCCCOc1c(Br)cc(CCNC(=O)/C(Cc2cc(Br)c(OC)c(Br)c2)=N/O)cc1Br	3%	17%	101%	58%	13%	50%	29%	11%	11%	42%	30%	10%	inhibition [15]: 74%
CCCCCCC(C)CCCCCCCC(=O)NCCc1cc(Br)c(OCCCNC(=O)C2=NO[C@@]3(C=C(Br)C(OC)=C(Br)[C@H]3O)C2)c(Br)c1 (stereo not given in full)	95%	99%	94%	101%	87%	104%	109%	105%	85%	89%	97%	79%	inhibition [21]: 70%
CCCCC(C)CCC/C=C\CCCCCCC(=O)NCCc1cc(Br)c(OCCCNC(=O)C2=NO[C@@]3(C=C(Br)C(OC)=C(Br)[C@H]3O)C2)c(Br)c1 (stereo not given in full)	98%	98%	100%	104%	76%	105%	105%	104%	82%	98%	90%	66%	inhibition [22]: 60%
COc1c(Br)cc(C/C(=N\O)C(=O)NCCc2cc(Br)c(OCCCN)c(Br)c2)cc1Br	16%	107%	105%	26%	11%	95%	78%	24%	81%	92%	24%	12%	inhibition [23]: 62%
